Reference: ChEMBL document CHEMBL5038671, “Hydrophobic Tagging-Induced Degradation of PDEδ in Colon Cancer Cells” (ACS Med Chem Lett, 2022)

What was measured:
[1] = molecular target: Retinal rod rhodopsin-sensitive cGMP 3',5'-cyclic phosphodiesterase subunit delta (Homo sapiens, UniProt O43924); assay: Binding affinity to PDE delta (unknown origin) assessed as dissociation constant measured after 2 hrs by fluorescence polarization assay
[2] = system: SW480; assay: Antiproliferative activity against human SW480 cells assessed as cell growth inhibition and measured after 72 hrs by CCK8 assay; conditions: SW480, 72 h
[3] = system: HCT-116; assay: Antiproliferative activity against human HCT-116 cells assessed as cell growth inhibition and measured after 72 hrs by CCK8 assay; conditions: HCT-116, 72 h
[4] = system: SW480; assay: Down regulation of p-Akt expression in human SW480 cells measured for 24 hrs by western blot analysis; format: functional, cell-based
How it was run: (§1)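 PDEδ downstream proteins examined in SW480 cells treated 24 h, by Western blot; blots repeated at least three times, bar graphs as mean ± SD.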

[5] = system: SW480; assay: Down regulation of p-ERK expression in human SW480 cells measured for 24 hrs by western blot analysis; format: functional, cell-based; how it was run: as §1
[6] = system: SW480; assay: Antiproliferative activity against human SW480 cells assessed as apoptosis induction at 30 uM measured for 24 hrs by Annexin V-FITC/PI staining based flow cytometry analysis (reference value: 46%); format: functional
[7] = system: SW480; assay: Antiproliferative activity against human SW480 cells assessed as apoptosis induction at 40 uM measured for 24 hrs by Annexin V-FITC/PI staining based flow cytometry analysis (reference value: 46%); format: functional
[8] = system: SW480; assay: Antiproliferative activity against human SW480 cells assessed as apoptosis induction at 50 uM measured for 24 hrs by Annexin V-FITC/PI staining based flow cytometry analysis (reference value: 46%); format: functional

Retinal rod rhodopsin-sensitive cGMP 3',5'-cyclic phosphodiesterase subunit delta, sequence (O43924 whole entry): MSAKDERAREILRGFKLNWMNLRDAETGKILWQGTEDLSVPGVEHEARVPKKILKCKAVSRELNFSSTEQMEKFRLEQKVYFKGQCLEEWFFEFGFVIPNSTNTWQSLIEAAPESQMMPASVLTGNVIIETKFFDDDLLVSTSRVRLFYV

Row | SMILES | IC50 [2] | IC50 [3] | further results
1 | Cc1ccc(-n2nc3c(=O)n(CCCC(=O)NCCc4ccc(NC(=O)CCCCCCCCCC(=O)NCC56CC7CC(CC(C7)C5)C6)cc4)nc(C)c3c2C)cc1 | 14 µM | > 100 µM | Ki [1]: > 1 µM
2 | Cc1ccc(-n2nc3c(=O)n(CCCC(=O)NC45CC6CC(CC(C6)C4)C5)nc(C)c3c2C)cc1 | > 100 µM | > 100 µM | 
3 | Cc1ccc(-n2nc3c(=O)n(CCCC(=O)NCCc4ccc(NC(=O)CCCCCCNC(=O)CC56CC7CC(CC(C7)C5)C6)cc4)nc(C)c3c2C)cc1 | > 100 µM | > 100 µM | 
4 | Cc1ccc(-n2nc3c(=O)n(CCCC(=O)NCCc4ccc(NC(=O)CCCC(=O)NCC56CC7CC(CC(C7)C5)C6)cc4)nc(C)c3c2C)cc1 | 19.8 µM | 39 µM | 
5 | Cc1ccc(-n2nc3c(=O)n(CCCC(=O)NCCCCCC(=O)NCC45CC6CC(CC(C6)C4)C5)nc(C)c3c2C)cc1 | > 100 µM | 32.5 µM | 
6 | Cc1ccc(-n2nc3c(=O)n(CCCC(=O)NCCOCCOCCNC(=O)CC45CC6CC(CC(C6)C4)C5)nc(C)c3c2C)cc1 | 5.4 µM | 18.5 µM | 
7 | Cc1ccc(-n2nc3c(=O)n(CCCC(=O)NCC45CC6CC(CC(C6)C4)C5)nc(C)c3c2C)cc1 | > 100 µM | > 100 µM | 
8 | Cc1ccc(-n2nc3c(=O)n(CCCC(=O)NCCCC(=O)NCC45CC6CC(CC(C6)C4)C5)nc(C)c3c2C)cc1 | 8 µM | 11.4 µM | 
9 | Cc1ccc(-n2nc3c(=O)n(CCCC(=O)NCCNC(=O)CC45CC6CC(CC(C6)C4)C5)nc(C)c3c2C)cc1 | 10 µM | 20.4 µM | 
10 | Cc1ccc(-n2nc3c(=O)n(CCCC(=O)NCCc4ccc(NC(=O)CCCCCC(=O)NCC56CC7CC(CC(C7)C5)C6)cc4)nc(C)c3c2C)cc1 | > 100 µM | > 100 µM | 
11 | Cc1ccc(-n2nc3c(=O)n(CCCC(=O)NCCCCCCNC(=O)CC45CC6CC(CC(C6)C4)C5)nc(C)c3c2C)cc1 | 4.8 µM | 7.7 µM | Activity [4]: Dose-Dependent Effect; Activity [5]: Dose-Dependent Effect; Activity [6]: 15.23%; Activity [7]: 83.67%
12 | Cc1ccc(-n2nc3c(=O)n(CCCC(=O)NCCCCCCCCNC(=O)CC45CC6CC(CC(C6)C4)C5)nc(C)c3c2C)cc1 | 5.6 µM | 17.7 µM | 
13 | Cc1ccc(-n2nc3c(=O)n(CCCC(=O)NCCCCNC(=O)CC45CC6CC(CC(C6)C4)C5)nc(C)c3c2C)cc1 | 7 µM | 50.7 µM | 
14 | Cc1ccc(-n2nc3c(=O)n(CCCC(=O)NCC(C)c4ccccc4)nc(C)c3c2C)cc1 (centres undefined) | 18.3 µM | 82.4 µM | Activity [8]: 5.4%
